In ChEMBL document CHEMBL3259617, “Design, synthesis, and biological evaluation of (e)-3,4-dihydroxystyryl aralkyl sulfones and sulfoxides as novel multifunctional neuroprotective agents” (J Med Chem, 2014):
Calls of active or inactive are those of the source. No cut-off for these calls is given here.

Legend:
[1] = Antineuroinflammatory activity in mouse BV2 cells assessed as inhibition of LPS-induced nitric oxide production preincubated for 3 hrs followed by LPS challenge measured after 24 hrs by Griess assay; assay type: functional, cell-based; details: BV-2
Procedure, shortened: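 BV2 microglia grown in high-glucose DMEM with 10% FBS and penicillin/streptomycin, 5% CO₂, 37 °C. Seeded at 4 × 10⁵ cells mL⁻¹. Compounds in DMSO, diluted in medium, added for 3 h before LPS (final 100 nM). Nitrite in medium read with an NO assay kit at 540 nm after 24 h. Inhibition calculated against the LPS-only and normal controls. IC50 obtained by linear regression.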

[2] = test system: PC-12; assay: Neuroprotective activity against H2O2-induced damage in rat PC12 cells assessed as cell viability at 5 uM preincubated for 3 hrs followed by H2O2 challenge measured after 5 hrs by MTT assay; assay type: functional, cell-based
Procedure, shortened: (§1)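 PC12 cells in high-glucose DMEM with 10% FBS, 5% horse serum and antibiotics, 37 °C, 5% CO₂, seeded at 4 × 10⁵ cells mL⁻¹. Pretreated 3 h with compounds (DMSO, diluted in medium), then challenged with H₂O₂ at final 500 μM for 5 h. MTT absorbance at 570 nm; viability relative to untreated cells (100%); mean ± SD, n = 3.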

[3] = Permeability of the compound at 5 mg/mL after 18 hrs by PAMPA; assay type: physicochemical; details: read-out: permeability
[4] = test system: PC-12; assay: Neuroprotective activity against 6-OHDA-induced damage in rat PC12 cells assessed as cell viability at 40 uM preincubated for 3 hrs followed by 6-OHDA challenge measured after 48 hrs by MTT assay; assay type: functional, cell-based
Procedure, shortened: (§2)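 PC12 cells grown in high-glucose DMEM with 10% FBS, 5% horse serum and penicillin/streptomycin, 5% CO₂, 37 °C. Seeded at 4 × 10⁵ cells mL⁻¹. Compounds (DMSO stock diluted in medium) applied for 3 h, then 6-OHDA at final 400 μM for 48 h. MTT read at 570 nm; viability given as % of untreated cells; mean ± SD, n = 3.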

[5] = test system: Radical scavenging activity; assay: Antioxidant activity assessed as DPPH free radical scavenging effect after 30 mins by spectrophotometric analysis; assay type: functional
Procedure, shortened: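 Compounds and DPPH both in ethanol; equal volumes of test solution and 0.2 mM DPPH solution mixed; control was ethanol plus DPPH. Tested over 1−50 μM. Inhibition % = (A₀ − A_c)/A₀ × 100; IC50 by linear regression. Triplicate wells, three independent runs; vitamin C as reference.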

[6] = Cytotoxicity against mouse BV2 cells assessed as cell viability by MTT assay; assay type: cell-based, BV-2; parameters: concentration or dose not given beside the values; details: read-out: Activity
[7] = test system: PC-12; assay: Neuroprotective activity against 6-OHDA-induced damage in rat PC12 cells assessed as cell viability at 5 to 10 uM preincubated for 3 hrs followed by 6-OHDA challenge measured after 48 hrs by MTT assay; assay type: functional, cell-based; procedure, shortened: as §2
[8] = test system: PC-12; assay: Neuroprotective activity against H2O2-induced damage in rat PC12 cells assessed as cell viability at 2.5 uM preincubated for 3 hrs followed by H2O2 challenge measured after 5 hrs by MTT assay; assay type: functional, cell-based; procedure, shortened: as §1

IC50 [1] [µM] | Papp at 18 h, 5 mg/mL [3] [×10⁻⁶ cm/s] | IC50 [5] [µM] | Structure (SMILES) | Activity [2] | Activity [4] | viability [6] [%] | Activity [7] | Activity [8]
33 | 4.3 | 11.5 | COc1ccc(C[S+]([O-])/C=C/c2ccc(O)c(O)c2)cc1 (stereo unspecified) | Active | Active | > 90 | – | –
15.9 | 4.3 | 5.8 | O=S(=O)(/C=C/c1ccc(O)c(O)c1)Cc1ccc(C(F)(F)F)cc1 | Active | Active | > 90 | Active | –
11.7 | 3.3 | 8.8 | O=S(=O)(/C=C/c1ccc(O)c(O)c1)Cc1ccc(Cl)cc1 | Active | Active | > 90 | – | –
11.6 | 10.1 | 8.1 | O=S(=O)(/C=C/c1ccc(O)c(O)c1)Cc1ccccc1 | Active | Active | > 90 | – | –
9.3 | 5.8 | 9.9 | CC(C)(C)c1ccc(C[S+]([O-])/C=C/c2ccc(O)c(O)c2)cc1 (stereo unspecified) | Active | inactive | > 90 | – | –
30.6 | 5.7 | 10.5 | O=S(=O)(/C=C/c1ccc(O)c(O)c1)CCc1ccccc1 | Active | Active | > 90 | – | –
19.8 | 4.1 | 17.2 | O=S(=O)(/C=C/c1ccc(O)c(O)c1)CCCCc1ccccc1 | – | Active | > 90 | – | –
14 | 4.1 | 8.1 | [O-][S+](/C=C/c1ccc(O)c(O)c1)Cc1ccc(Cl)cc1 (stereo unspecified) | Active | Active | > 90 | – | –
– | – | – | O=C(/C=C/c1ccc(O)c(O)c1)OCCc1ccccc1 | Active | Active | – | Active | Active
11.9 | 6.4 | 9.1 | COc1ccc(CS(=O)(=O)/C=C/c2ccc(O)c(O)c2)cc1 | Active | Active | > 90 | – | –
36.8 | 4.5 | 16.2 | [O-][S+](/C=C/c1ccc(O)c(O)c1)CCCCc1ccccc1 (stereo unspecified) | – | Active | > 90 | – | –
15.5 | 4.2 | 7.8 | [O-][S+](/C=C/c1ccc(O)c(O)c1)Cc1ccc(C(F)(F)F)cc1 (stereo unspecified) | Active | Active | > 90 | – | –
42.6 | 5 | 11.6 | [O-][S+](/C=C/c1ccc(O)c(O)c1)CCc1ccccc1 (stereo unspecified) | – | Active | > 90 | Active | –
28.6 | 9.1 | 14.4 | [O-][S+](/C=C/c1ccc(O)c(O)c1)CCCc1ccccc1 (stereo unspecified) | Active | Active | > 90 | – | –
10.5 | 4.1 | 9.9 | O=S(=O)(/C=C/c1ccc(O)c(O)c1)CCCc1ccccc1 | Active | Active | > 90 | – | Active
12.6 | 4.7 | 9.5 | CC(C)(C)c1ccc(CS(=O)(=O)/C=C/c2ccc(O)c(O)c2)cc1 | Active | inactive | > 90 | – | Active
50.3 | 4.9 | 14.7 | [O-][S+](/C=C/c1ccc(O)c(O)c1)Cc1ccccc1 (stereo unspecified) | Active | Active | > 90 | – | –
